From ChEMBL document CHEMBL3588770, “Novel spirohydantoin derivative as a potent multireceptor-active antipsychotic and antidepressant agent” (Bioorg Med Chem, 2015)

What was measured:
[1] = target: D(1A) dopamine receptor (Homo sapiens) (UniProt P21728); assay: Displacement of [3H]SCH23390 from human D1 receptor expressed in CHO cells at 1 uM by scintillation counting analysis; assay type: cell-based
Outline: (§1)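 Extended binding screen run by a contract lab. Receptors were cloned human: 5-HT1A, 5-HT2A, 5-HT2C and H1 in HEK-293 cells; D1, α1, α2C and M3 in CHO cells; 5-HT6/7 and D2/3/4 in CHO cells. Radioligand displacement was done at a single 1.0E-06 concentration in duplicate. Results are mean % inhibition of control specific binding.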

[2] = target: D(2) dopamine receptor (Homo sapiens) (UniProt P14416); assay: Displacement of [3H]methylspiperione from human D2 receptor expressed in CHO cells at 1 uM by scintillation counting analysis; assay type: cell-based; outline: as §1
Sequence of D(2) dopamine receptor (Homo sapiens) (P14416 whole entry): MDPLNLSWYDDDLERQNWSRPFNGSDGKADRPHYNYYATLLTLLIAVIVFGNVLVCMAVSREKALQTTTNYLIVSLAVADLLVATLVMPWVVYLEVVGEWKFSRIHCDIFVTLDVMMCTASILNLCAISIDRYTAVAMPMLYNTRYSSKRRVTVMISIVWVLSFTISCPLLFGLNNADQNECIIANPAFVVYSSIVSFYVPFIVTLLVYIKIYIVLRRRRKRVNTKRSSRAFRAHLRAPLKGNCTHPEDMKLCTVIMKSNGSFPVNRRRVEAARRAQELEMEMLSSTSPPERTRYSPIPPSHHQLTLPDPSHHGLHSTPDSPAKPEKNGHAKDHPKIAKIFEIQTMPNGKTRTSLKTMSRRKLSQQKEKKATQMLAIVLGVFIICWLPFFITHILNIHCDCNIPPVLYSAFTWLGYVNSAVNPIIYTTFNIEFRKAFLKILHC

[3] = target: T1, Alpha-2C adrenergic receptor (Homo sapiens) (UniProt P18825); assay: Displacement of [3H]RX821002 from human alpha2C adrenergic receptor expressed in CHO cells at 1 uM by scintillation counting analysis; assay type: cell-based; outline: as §1
T1 sequence (whole entry): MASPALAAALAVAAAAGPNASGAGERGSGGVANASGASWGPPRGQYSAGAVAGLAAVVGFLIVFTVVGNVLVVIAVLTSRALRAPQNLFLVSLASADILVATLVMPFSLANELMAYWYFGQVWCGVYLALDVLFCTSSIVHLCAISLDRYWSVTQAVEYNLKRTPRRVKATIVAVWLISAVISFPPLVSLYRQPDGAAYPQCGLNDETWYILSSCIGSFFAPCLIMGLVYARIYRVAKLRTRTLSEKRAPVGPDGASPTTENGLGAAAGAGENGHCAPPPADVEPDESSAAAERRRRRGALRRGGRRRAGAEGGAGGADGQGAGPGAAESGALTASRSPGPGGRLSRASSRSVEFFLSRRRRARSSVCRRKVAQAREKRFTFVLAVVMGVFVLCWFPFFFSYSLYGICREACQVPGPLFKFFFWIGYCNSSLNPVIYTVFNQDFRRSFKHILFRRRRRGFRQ

[4] = target: T2, 5-hydroxytryptamine receptor 1A (Homo sapiens) (UniProt P08908); assay: Displacement of [3H]-8-OH-DPAT from human cloned 5HT1A receptor expressed in HEK293 cells at 1 uM by scintillation counting analysis; assay type: cell-based; outline: as §1
T2 sequence (whole entry): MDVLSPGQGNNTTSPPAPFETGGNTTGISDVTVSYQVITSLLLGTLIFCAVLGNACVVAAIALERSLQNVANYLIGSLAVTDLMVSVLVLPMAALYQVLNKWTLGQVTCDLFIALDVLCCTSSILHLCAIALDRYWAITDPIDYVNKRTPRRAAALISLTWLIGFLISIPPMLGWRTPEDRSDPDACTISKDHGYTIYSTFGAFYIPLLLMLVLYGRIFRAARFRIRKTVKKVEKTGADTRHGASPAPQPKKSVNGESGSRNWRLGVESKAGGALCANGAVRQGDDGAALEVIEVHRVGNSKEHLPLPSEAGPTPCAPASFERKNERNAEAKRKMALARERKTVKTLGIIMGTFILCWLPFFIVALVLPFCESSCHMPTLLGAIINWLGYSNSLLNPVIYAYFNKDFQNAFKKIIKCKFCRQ

[5] = target: D(3) dopamine receptor (Homo sapiens) (UniProt P35462); assay: Displacement of [3H]methylspiperione from human D3 receptor expressed in CHO cells at 1 uM by scintillation counting analysis; assay type: cell-based; outline: as §1
Sequence of D(3) dopamine receptor (Homo sapiens) (P35462 whole entry): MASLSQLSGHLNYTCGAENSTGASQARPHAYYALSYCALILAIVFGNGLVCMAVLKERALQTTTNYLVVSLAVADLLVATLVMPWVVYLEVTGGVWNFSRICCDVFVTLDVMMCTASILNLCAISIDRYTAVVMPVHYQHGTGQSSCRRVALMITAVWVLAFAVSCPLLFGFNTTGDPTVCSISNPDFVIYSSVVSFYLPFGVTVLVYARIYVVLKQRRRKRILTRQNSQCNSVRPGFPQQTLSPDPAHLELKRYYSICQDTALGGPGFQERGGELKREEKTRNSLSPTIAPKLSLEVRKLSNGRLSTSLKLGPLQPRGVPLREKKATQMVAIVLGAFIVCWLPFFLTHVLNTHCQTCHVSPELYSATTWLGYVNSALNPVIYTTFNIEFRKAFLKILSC

[6] = target: 5-hydroxytryptamine receptor 7 (Rattus norvegicus, UniProt P32305); assay: Displacement of [3H]-5-CT from 5-HT7 receptor in rat hypothalamic membrane by liquid scintillation analysis; assay type: cell membranes
Sequence of 5-hydroxytryptamine receptor 7 (P32305 whole entry): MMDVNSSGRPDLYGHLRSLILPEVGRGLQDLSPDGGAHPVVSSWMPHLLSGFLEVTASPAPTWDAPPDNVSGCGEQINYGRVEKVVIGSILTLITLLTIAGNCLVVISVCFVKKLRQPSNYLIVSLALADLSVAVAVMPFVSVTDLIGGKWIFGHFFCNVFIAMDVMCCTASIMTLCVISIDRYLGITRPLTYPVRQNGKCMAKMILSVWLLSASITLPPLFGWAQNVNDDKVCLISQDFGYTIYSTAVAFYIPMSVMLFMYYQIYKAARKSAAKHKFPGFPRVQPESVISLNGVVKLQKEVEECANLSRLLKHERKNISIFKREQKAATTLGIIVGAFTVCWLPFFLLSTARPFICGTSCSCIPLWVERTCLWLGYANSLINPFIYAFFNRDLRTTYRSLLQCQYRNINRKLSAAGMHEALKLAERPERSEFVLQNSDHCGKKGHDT
Outline: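 Native rat membranes were used: hippocampus with [3H]-8-OH-DPAT (170 Ci/mmol) and 5-HT for non-specific binding; cortex with [3H]-ketanserin (88.0 Ci/mmol) and methysergide; hypothalamus with [3H]-5-CT (34.5 Ci/mmol) and 5-HT. Compounds were tested in triplicate at 7–8 concentrations (10⁻¹¹–10⁻⁴ M). Read-out was liquid scintillation counting. Ki came from nonlinear regression with Cheng-Prusoff, as the mean of at least two experiments.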

[7] = target: 5-hydroxytryptamine receptor 7 (Homo sapiens) (UniProt P34969); assay: Displacement of [3H]LSD from human 5HT7 receptor expressed in CHO cells at 1 uM by scintillation counting analysis; assay type: cell-based; outline: as §1
Sequence of 5-hydroxytryptamine receptor 7 (Homo sapiens) (P34969 whole entry): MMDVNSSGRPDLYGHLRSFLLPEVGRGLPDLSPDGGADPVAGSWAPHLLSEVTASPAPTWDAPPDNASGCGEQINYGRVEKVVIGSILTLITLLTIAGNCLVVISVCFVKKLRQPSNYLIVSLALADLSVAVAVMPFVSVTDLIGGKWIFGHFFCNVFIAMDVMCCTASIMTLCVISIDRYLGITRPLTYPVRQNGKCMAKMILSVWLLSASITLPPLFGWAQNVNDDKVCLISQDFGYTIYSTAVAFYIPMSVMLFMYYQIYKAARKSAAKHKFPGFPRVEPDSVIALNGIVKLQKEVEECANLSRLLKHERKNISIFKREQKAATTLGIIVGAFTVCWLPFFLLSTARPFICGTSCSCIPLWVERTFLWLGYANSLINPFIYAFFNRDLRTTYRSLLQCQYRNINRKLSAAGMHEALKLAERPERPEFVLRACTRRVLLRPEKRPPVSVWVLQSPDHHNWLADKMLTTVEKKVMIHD

[8] = target: T3, 5-hydroxytryptamine receptor 2C (Homo sapiens) (UniProt P28335); assay: Displacement of [3H]-mesulergine from human cloned 5HT2C receptor expressed in HEK293 cells at 1 uM by scintillation counting analysis; assay type: cell-based; outline: as §1
T3 sequence (whole entry): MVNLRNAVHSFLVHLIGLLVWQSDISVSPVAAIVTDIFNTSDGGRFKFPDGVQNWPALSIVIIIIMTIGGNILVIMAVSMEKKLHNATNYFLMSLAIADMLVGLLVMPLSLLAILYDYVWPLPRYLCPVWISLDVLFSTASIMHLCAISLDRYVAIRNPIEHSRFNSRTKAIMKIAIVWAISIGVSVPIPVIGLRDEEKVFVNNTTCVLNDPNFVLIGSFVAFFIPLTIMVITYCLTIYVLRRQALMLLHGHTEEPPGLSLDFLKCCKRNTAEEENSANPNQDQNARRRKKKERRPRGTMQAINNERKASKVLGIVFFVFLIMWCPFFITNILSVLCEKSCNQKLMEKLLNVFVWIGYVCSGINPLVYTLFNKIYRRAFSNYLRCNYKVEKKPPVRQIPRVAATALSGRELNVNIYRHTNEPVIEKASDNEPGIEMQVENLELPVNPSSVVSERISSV

D(2) dopamine receptor = D(2) dopamine receptor (Rattus norvegicus, UniProt P61169); assay: Displacement of [3H]spiperone from D2 receptor in rat striatum by liquid scintillation counting analysis
Sequence of D(2) dopamine receptor (P61169 whole entry): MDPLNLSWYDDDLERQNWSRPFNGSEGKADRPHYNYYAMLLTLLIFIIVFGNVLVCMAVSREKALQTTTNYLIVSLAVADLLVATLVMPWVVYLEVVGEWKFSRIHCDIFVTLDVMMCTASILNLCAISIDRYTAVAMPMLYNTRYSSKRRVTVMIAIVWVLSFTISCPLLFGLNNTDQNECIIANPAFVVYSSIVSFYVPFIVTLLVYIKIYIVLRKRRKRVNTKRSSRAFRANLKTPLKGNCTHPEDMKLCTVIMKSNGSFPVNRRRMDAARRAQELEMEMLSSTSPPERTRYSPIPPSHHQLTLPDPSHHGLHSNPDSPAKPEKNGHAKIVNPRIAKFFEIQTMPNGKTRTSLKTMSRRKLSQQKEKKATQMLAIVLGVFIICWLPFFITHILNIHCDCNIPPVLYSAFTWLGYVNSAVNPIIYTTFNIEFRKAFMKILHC
Outline: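 Rat striatal membranes with [3H]-spiperone. Compounds were tested in triplicate at 7–8 concentrations (10⁻¹¹–10⁻⁴). Ki values were calculated.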

[9] = target: T4, D(4) dopamine receptor (Homo sapiens) (UniProt P21917); assay: Displacement of [3H]methylspiperione from human D4 receptor expressed in CHO cells at 1 uM by scintillation counting analysis; assay type: cell-based; outline: as §1
T4 sequence (whole entry): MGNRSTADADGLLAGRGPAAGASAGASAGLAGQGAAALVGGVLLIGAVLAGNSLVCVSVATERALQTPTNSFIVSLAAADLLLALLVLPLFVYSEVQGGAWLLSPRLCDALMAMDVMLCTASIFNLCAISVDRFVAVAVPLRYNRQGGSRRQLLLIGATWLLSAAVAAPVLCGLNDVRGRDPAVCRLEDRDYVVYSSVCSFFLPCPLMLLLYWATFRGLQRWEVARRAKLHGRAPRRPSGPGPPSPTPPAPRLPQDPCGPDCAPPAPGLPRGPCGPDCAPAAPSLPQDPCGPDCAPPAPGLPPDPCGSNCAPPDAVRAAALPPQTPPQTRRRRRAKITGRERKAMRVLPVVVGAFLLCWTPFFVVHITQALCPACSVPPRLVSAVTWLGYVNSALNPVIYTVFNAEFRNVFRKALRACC

[10] = target: 5-hydroxytryptamine receptor 2A (Homo sapiens) (UniProt P28223); assay: Displacement of [3H]ketanserin from human cloned 5HT2A receptor expressed in HEK293 cells at 1uM by scintillation counting analysis; assay type: cell-based; outline: as §1
Sequence of 5-hydroxytryptamine receptor 2A (Homo sapiens) (P28223 whole entry): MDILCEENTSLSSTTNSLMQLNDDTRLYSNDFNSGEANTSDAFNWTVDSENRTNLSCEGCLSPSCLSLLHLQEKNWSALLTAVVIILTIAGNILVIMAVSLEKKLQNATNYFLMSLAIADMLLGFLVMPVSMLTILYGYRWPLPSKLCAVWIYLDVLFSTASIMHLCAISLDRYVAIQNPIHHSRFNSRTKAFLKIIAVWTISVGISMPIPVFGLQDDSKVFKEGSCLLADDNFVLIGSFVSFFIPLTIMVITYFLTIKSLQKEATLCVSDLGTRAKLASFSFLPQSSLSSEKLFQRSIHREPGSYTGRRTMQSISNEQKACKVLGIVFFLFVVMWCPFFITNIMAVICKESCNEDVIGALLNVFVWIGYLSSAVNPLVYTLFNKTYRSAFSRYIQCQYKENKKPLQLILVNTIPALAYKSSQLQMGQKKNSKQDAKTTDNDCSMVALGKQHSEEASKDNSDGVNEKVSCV

Sequence of D(1A) dopamine receptor (Homo sapiens) (P21728 whole entry): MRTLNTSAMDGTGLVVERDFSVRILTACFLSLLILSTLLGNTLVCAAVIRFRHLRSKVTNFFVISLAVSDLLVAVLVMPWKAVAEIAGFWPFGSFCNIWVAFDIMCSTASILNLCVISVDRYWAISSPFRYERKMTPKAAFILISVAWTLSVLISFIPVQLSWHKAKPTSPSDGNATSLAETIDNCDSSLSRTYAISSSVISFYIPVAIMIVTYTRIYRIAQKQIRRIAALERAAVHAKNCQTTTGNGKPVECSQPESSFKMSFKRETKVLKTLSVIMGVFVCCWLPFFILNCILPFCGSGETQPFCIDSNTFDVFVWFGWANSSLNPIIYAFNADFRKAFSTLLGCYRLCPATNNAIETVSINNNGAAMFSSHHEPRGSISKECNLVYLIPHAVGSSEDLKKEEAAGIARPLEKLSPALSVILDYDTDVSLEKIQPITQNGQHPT

## COc1ccccc1N1CCN(CCCCN2C(=O)NC3(CCc4ccccc43)C2=O)CC1 (centres undefined)
[1]
  inhibition: 68%
[2]
  inhibition: 96%
[3]
  inhibition: 101%
[4]
  inhibition: 103%
[5]
  inhibition: 96%
[6]
  Ki: 71 nM
[7]
  inhibition: 98%
[8]
  inhibition: 21%
D(2) dopamine receptor
  Ki: 104 nM
[9]
  inhibition: 95%
[10]
  inhibition: 100%

## O=C1NC2(CCc3ccccc32)C(=O)N1CCCCN1CCN(c2cccc(Cl)c2)CC1 (centres undefined)
[1]
  inhibition: 91%
[2]
  inhibition: 75%
[3]
  inhibition: 97%
[4]
  inhibition: 103%
[5]
  inhibition: 97%
[6]
  Ki: 27 nM
[7]
  inhibition: 99%
[8]
  inhibition: 61%
D(2) dopamine receptor
  Ki: 539 nM
[9]
  inhibition: 90%
[10]
  inhibition: 98%

## COc1ccccc1N1CCN(CCCCN2C(=O)NC3(CCCc4ccccc43)C2=O)CC1 (centres undefined)
[1]
  inhibition: 87%
[2]
  inhibition: 97%
[3]
  inhibition: 101%
[4]
  inhibition: 98%
[5]
  inhibition: 94%
[6]
  Ki: 47 nM
[7]
  inhibition: 99%
[8]
  inhibition: 24%
D(2) dopamine receptor
  Ki: 59 nM
[9]
  inhibition: 98%
[10]
  inhibition: 69%

## O=C1NC2(CCCc3ccccc32)C(=O)N1CCCCN1CCN(c2cccc(Cl)c2)CC1 (centres undefined)
[1]
  inhibition: 95%
[2]
  inhibition: 77%
[3]
  inhibition: 99%
[4]
  inhibition: 99%
[5]
  inhibition: 93%
[6]
  Ki: 37 nM
[7]
  inhibition: 100%
[8]
  inhibition: 61%
D(2) dopamine receptor
  Ki: 1100 nM
[9]
  inhibition: 93%
[10]
  inhibition: 95%
